Active and inactive are the calls of the source. The rule behind the calls is not given here.
What was measured:
Hs-578T [1] = assay: Induction of Hsp70 overexpression in human Hs578T cells at 10 to 20 uM by Western blot analysis; type: functional, cell-based
In short: (§1)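 Hs578T cells seeded in 6-well plates, treated the next day for 48 h, with medium and drug at the same concentration replaced every 24 h. Cells were harvested at 48 h and lysed, and 10 μg protein lysate was analysed by Western blot with specific antibodies, including rabbit anti-total GR.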

MDA-MB-453 = assay: Cytotoxicity against human MDA-MB-453 cells assessed as cell survival at 10 to 20 uM by MTS assay; type: functional, cell-based
Oryctolagus cuniculus = organism: Oryctolagus cuniculus; assay: Inhibition of Hsp90 chaperoning activity in rabbit reticulocyte lysate assessed as progesterone receptor hormone binding activity by liquid scintillation counting analysis
In short: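 Purified PR was bound to PR22 antibody-protein A-sepharose beads and mildly heat-denatured. Then 0.1 μM [3H]-progesterone was added for 3 h on ice, beads washed three times, and bound hormone counted by liquid scintillation.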

LNCaP [2] = assay: Cytotoxicity against human LNCAP cells assessed as cell survival at 10 to 20 uM by MTS assay; type: functional, cell-based
MCF7 = assay: Cytotoxicity against human MCF7 cells assessed as cell survival at 10 to 20 uM by MTS assay; type: functional, cell-based
Hs-578T [3] = assay: Induction of Hsp40 degradation in human Hs578T cells at 10 to 20 uM by Western blot analysis; type: functional, cell-based; in short: as §1
Hs-578T [4] = assay: Induction of glucocorticoid receptor degradation in human Hs578T cells at 10 to 20 uM by Western blot analysis; type: functional, cell-based; in short: as §1
MDA-MB-231 [5] = assay: Cytotoxicity against human MDA-MB-231 cells assessed as cell survival at 10 to 20 uM by MTS assay; type: functional, cell-based
HeLa = assay: Cytotoxicity against human HeLa cells assessed as cell survival at 10 to 20 uM by MTS assay; type: functional, cell-based
Hs-578T [6] = assay: Cytotoxicity against human Hs578T cells assessed as cell survival at 10 to 20 uM by MTS assay; type: functional, cell-based
LNCaP [7] = assay: Cytotoxicity against human LNCAP cells assessed as cell survival at 10 to 20 uM after 48 hrs by MTS assay; type: functional, cell-based
Hs-578T [8] = assay: Cytotoxicity against human Hs578T cells assessed as cell survival at 10 to 20 uM after 48 hrs by MTS assay; type: functional, cell-based
MDA-MB-231 [9] = assay: Cytotoxicity against human MDA-MB-231 cells assessed as cell survival at 10 to 20 uM after 48 hrs by MTS assay; type: functional, cell-based

inhibition (Oryctolagus cuniculus) | SMILES | Activity (Hs-578T [1]) | Activity (MDA-MB-453) | Activity (LNCaP [2]) | Activity (MCF7) | Activity (Hs-578T [3]) | Activity (Hs-578T [4]) | Activity (MDA-MB-231 [5]) | Activity (HeLa) | Activity (Hs-578T [6]) | inhibition (LNCaP [7]) | inhibition (Hs-578T [8]) | inhibition (MDA-MB-231 [9])
Active | CC[C@H](C)/C=C(C)/C=C/C1=CC2=C(Cl)C(=O)[C@](C)(O)C(=O)C2=CO1 | – | – | – | – | – | – | – | – | – | Active | Active | Active
Active | C=CCNC1=C2C[C@@H](C)C[C@H](OC)[C@H](O)[C@@H](C)/C=C(\C)[C@H](OC(N)=O)[C@@H](OC)/C=C\C=C(/C)C(=O)NC(=CC1=O)C2=O | – | – | – | – | – | – | – | – | – | – | – | –

SMILES | inhibition (Oryctolagus cuniculus) | Activity (Hs-578T [1]) | Activity (MDA-MB-453) | Activity (LNCaP [2]) | Activity (MCF7) | Activity (Hs-578T [3]) | Activity (Hs-578T [4]) | Activity (MDA-MB-231 [5]) | Activity (HeLa) | Activity (Hs-578T [6]) | inhibition (LNCaP [7]) | inhibition (Hs-578T [8]) | inhibition (MDA-MB-231 [9])
CC[C@H](C)/C=C(C)/C=C/C1=CC2=C(Cl)C(=O)[C@](C)(OC(C)=O)C(=O)C2=CO1 | Active | Active | inactive | inactive | inactive | Active | Active | inactive | inactive | inactive | – | – | –

— ChEMBL document CHEMBL3352052, “Bioactive metabolites from Chaetomium aureum: structure elucidation and inhibition of the Hsp90 machine chaperoning activity” (Bioorg Med Chem, 2015)
